In the library only some 1.4% were active in any assay of this set; here they are far more common.
NR2E3 ag-1: activates human photoreceptor nuclear receptor NR2E3; Q9Y5X4; hit rate 0.12% among 320,000; inhibition of corepressor binding, % at 4.78 µM; GST-NR2E3/biotin-RetCOR TR-FRET, 1536-well;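 active = percent inhibition above the cutoff of mean plus 3 SD of all tested compounds, set per screening campaign, cut at about 20% in these data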;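 note: 0% = DMSO wells and 100% = biotin wells as full block of FRET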
Target sequence (Q9Y5X4 whole entry, looked up): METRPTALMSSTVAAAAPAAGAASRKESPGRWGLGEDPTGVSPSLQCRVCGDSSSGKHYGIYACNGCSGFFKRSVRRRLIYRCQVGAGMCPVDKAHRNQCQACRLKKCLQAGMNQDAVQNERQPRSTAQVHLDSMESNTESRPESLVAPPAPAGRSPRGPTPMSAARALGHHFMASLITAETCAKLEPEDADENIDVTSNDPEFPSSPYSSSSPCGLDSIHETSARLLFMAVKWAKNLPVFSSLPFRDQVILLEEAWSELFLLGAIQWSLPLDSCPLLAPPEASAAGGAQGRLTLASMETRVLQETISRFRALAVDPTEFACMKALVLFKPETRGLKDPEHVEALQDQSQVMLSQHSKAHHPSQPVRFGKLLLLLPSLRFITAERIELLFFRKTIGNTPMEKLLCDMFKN
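System: GST-tagged NR2E3 plus biotinylated RetCOR corepressor; Amount: 1.35 nM GST-tagged NR2E3 final; Dosing: single nominal compound dose of 4.8 µM; Schedule: 5 h incubation at 4 °C; Technique: TR-FRET with europium anti-GST and streptavidin-D2, 340 nm excitation; Controls: biotin wells as high control, 0.6% DMSO wells as low control.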
NR1D1 modulator: Rev-erb alpha (human) modulation | Rev-erbα–FITC-DNA binding, fluorescence polarization, 90 min | activity, % at 10 µM | hit rate 0.79% among 370,000 | AID 1259318;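 active = activity above about 14%, limit read from the data; passing the limit was not always enough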;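 note: 0% = DMSO wells with 35 nM protein and 100% = DMSO wells with 750 nM protein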
PG9 Ab binder: PG9 antibody binding by small molecule | TR-FRET gp120-PG9 antibody binding | inhibition, % at 6.7 µM | hit rate 0.43% among 360,000; in the data active = inhibition above about 8.5%
NR2E3 ag-2: activates human NR2E3 receptor | AID 602229 | hit rate 0.35% among 360,000 | inhibition of corepressor binding, % at 3.98 µM | CHO-S Gal4-NCOR/VP16-NR2E3 two-hybrid, luciferase | Q9Y5X4;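 active = inhibition above the mean of all tested compounds plus 3 SD, cut at about 70% in these data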;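 note: 0% = DMSO with NR2E3 transfected cells and 100% = cells lacking NR2E3 construct; higher means lower luciferase signal from less NR2E3 corepressor binding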
NR2E3 ag conf: NR2E3 agonism confirmed in two-hybrid assay. CHO-S mammalian two-hybrid NR2E3-NCOR, luciferase luminescence. inhibition, % at 3.98 µM. shares compounds with NR2E3 ag-2. hit rate 51% among 2,300;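 active = average inhibition above a cutoff equal to the mean inhibition of all tested compounds plus one SD, cut at about 70% in these data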;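 note: 0% = DMSO in NR2E3 cells and 100% = DMSO in cells lacking NR2E3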
GAL4-VP16 luc: reduces GAL4-VP16 reporter signal in NR2E3 counterscreen | inhibition, % at 3.98 µM | CHO-S GAL4-VP16 luciferase reporter, luminescence | shares compounds with NR2E3 ag-2 | hit rate 29% among 2,300;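 active = mean inhibition above a cutoff equal to the average over all tested compounds plus one standard deviation, cut at about 70% in these data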;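 note: luciferase from a UAS reporter driven by GAL4-VP16 transactivation; 0% = DMSO with VP16-transfected cells and 100% = DMSO with cells lacking VP16; higher means less reporter light so more repression of VP16 activity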
* = called active by the depositor; . = no result given.

SMILES	NR2E3 ag-1	NR1D1 modulator	PG9 Ab binder	NR2E3 ag-2	NR2E3 ag conf	GAL4-VP16 luc
Clc1ccc2nc(N3CCNCC3)nc(-c3ccccc3)c2c1	1	5	-1	17	.	.
Cc1cc(C#N)cc(C)c1Oc1nc(Nc2ccc(C#N)cc2)nc(N)c1Br	.	2	.	.	.	.
CC(=O)N1CC(C)Sc2ccc(S(=O)(=O)NCCc3cccc(C)c3)cc21 (stereo unspecified)	1	0	-2	79*	77*	70
COc1ccc(N=C(NN)c2ccc3ccccc3n2)cc1	0	-1	-2	69	-81	-95
Cc1ccccc1OCC(=O)N1N=C(C(F)(F)F)CC1(O)C(C)(C)C (stereo unspecified)	0	-10	0	-26	.	.
Cn1ncc(S(=O)(=O)Cc2ccccc2)c(Cl)c1=O	-2	-4	-3	64	32	-1
CCCc1ccc(C(C)NC(=S)NC2CCCCC2)cc1 (stereo unspecified)	.	6	-1	51	42	51
O[C@H](COc1ccccc1)CN1CCC(C(O)(c2ccccc2)c2ccccc2)CC1	.	7	.	.	.	.
On1ccccc1=S	4	0	1	101*	-97	4
O=[N+]([O-])c1ccc(Oc2ccc(S(=O)(=O)Nc3ccccc3)cc2)cc1	0	.	.	58	99*	79*
CC(=O)c1cn(CC(=O)Nc2ccc(C)c(C)c2)c2ccccc12	5	10	8	-20	.	.
C=C(C(=O)c1ccccc1)C(NC(C)(C)C)c1ccccc1 (stereo unspecified)	.	-1	1	92*	78*	29
O=C(NCCc1cn2ccccc2n1)c1cc(COc2ccc3ncccc3c2)on1	0	-5	1	53	70	60
C[C@H]1[C@H](NCc2cccnc2)CC[C@@]23CCCN2C(=O)CCC[C@@H]13	.	-7	.	.	.	.
COc1ccc(Cl)cc1NC(=S)NNC(=O)C1(C)CC1(Cl)Cl (stereo unspecified)	1	-3	-1	49	-15	-8
COCCn1c(C)cc(C(=O)CSc2nnnn2C2CCCC2)c1C	1	-1	0	56	22	-54
Nn1c(SCC(=O)Nc2ccc(OCc3ccccc3)cc2)nnc1-c1cc(-c2ccc(Cl)cc2)n[nH]1	.	-4	.	.	.	.
Cc1ccc(NC(=O)c2ccc3c(c2)OCO3)cc1Cl	-1	6	0	-147	.	.
Cc1ccccc1S(=O)(=O)N1[C@@H](c2ccc(Br)cc2)C(C(=O)O)=CC[C@H]1c1ccc(Cl)cc1	.	-10	-1	79*	38	14
C=CCn1c(SCC(=O)Nc2sccc2C(N)=O)nc2sc(CC)cc2c1=O	2	-2	1	59	62	57
O=[N+]([O-])c1cc(Cl)c(O)c2ncccc12	.	5	0	103*	99*	71*
CCC(C)[C@H]1CNCCN1CCc1cc(C(F)(F)F)cc(C(F)(F)F)c1 (stereo partly specified)	-1	0	-1	17	.	.
O=C(NCCNc1ccnc2cc(Cl)ccc12)c1ccccc1F	0	-4	0	64	54	57
N#Cc1c(-c2ccccc2)cc(-c2ccccc2)nc1SCCC(=O)O	1	9	-1	54	74*	8
CCOc1ccc(CN(C)Cc2cc(=O)oc3c(C)c(C)ccc23)cc1OC	.	-2	0	86*	88*	81*
SMILES	NR2E3 ag-1	NR1D1 modulator	PG9 Ab binder	NR2E3 ag-2	NR2E3 ag conf	GAL4-VP16 luc
O=C(C1=C(O)C(=O)N(CCc2ccccc2)C1c1cccs1)c1ccco1 (stereo unspecified)	10	-2	3	4	.	.
CCCCC(C)Sc1nc2c([nH]1)c(=S)n(C)c(=O)n2C (stereo unspecified)	.	15	-1	87*	87*	61
C=CCn1c(SCC(=O)Nc2sccc2C(N)=O)nc2ccc(Cl)cc2c1=O	-1	3	-2	69	35	50
CCCCNC(=O)C[C@@H]1C(=O)N2CCCC3=C2[C@@]1(C(=O)OC)CCCC3	.	1	.	.	.	.
CC(=O)Oc1c(C)cc(Cl)cc1C(=O)Nc1ccc([N+](=O)[O-])cc1Cl	-1	-1	0	83*	99*	73*
Cc1ccc(S(=O)(=O)Nc2ccccc2NS(=O)(=O)c2ccc(C)cc2)cc1	.	-6	1	48	46	20
Cc1ccccc1Oc1nc(-c2ccccn2)nc2ccccc12	-2	6	0	66	27	29
